Screens: PubChem, several laboratories
NALP1 yeast inh: NALP1 inflammasome inhibitors in reconstituted yeast, colorimetric, S. cerevisiae, triplicate retest; S. cerevisiae NALP1/ASC/caspase-1 growth, X-gal OD620, 72 h; inhibition, % at 10 µM; 280,000 tested, 0.61% active; in the data active = inhibition mostly above about 24%, no sharp cut-off; inactive = mostly below about 32%
MC4R antag cAMP: MC4R antagonists of cAMP signaling, primary screen, cell-based, TR-FRET, antagonist arm of biased-ligand search; MC4R-expressing cells, MTII-stimulated cAMP, LANCE TR-FRET; inhibition, % at 6.5 µM; 360,000 tested, 0.48% active;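 active = inhibition above its plate's cutoff, the mean of tested wells on that plate plus 3 SD, cut at about 29% in these data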
Target sequence (P32245 whole entry, looked up): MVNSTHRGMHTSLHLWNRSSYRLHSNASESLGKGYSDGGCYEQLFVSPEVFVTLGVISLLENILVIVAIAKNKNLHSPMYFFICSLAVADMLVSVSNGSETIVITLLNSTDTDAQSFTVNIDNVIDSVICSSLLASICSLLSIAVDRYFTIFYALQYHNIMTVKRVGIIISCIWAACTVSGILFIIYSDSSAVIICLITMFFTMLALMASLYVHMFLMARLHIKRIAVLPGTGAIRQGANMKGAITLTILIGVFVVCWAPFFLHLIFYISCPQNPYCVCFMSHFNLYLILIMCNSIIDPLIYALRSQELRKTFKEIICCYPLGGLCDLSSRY
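System: U2OS cells stably expressing human melanocortin 4 receptor (MC4R). Reagent: Melanotan II challenge after compound preincubation. Doses: 6.5 µM. Times: 30-min compound, 1-h challenge, 1-h detection, room temperature. Measured by: TR-FRET with Eu-cAMP and labeled anti-cAMP, 671 nm. Replicates: singlicate.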
TbMetRS inhib: T. brucei MetRS inhibitors, primary screen, biochemical, luminescence | AID 624268, 2012 | inhibition, % at 11.9 µM | purified T. brucei MetRS, ATP depletion, Kinase-Glo luminescence | 360,000 tested, 0.4% active | methionyl-tRNA synthetase (Trypanosoma brucei brucei);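 active = inhibition above a per-plate cutoff of the control wells' mean inhibition plus 3 SD, cut at about 5.5% in these data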
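Test system: purified T. brucei MetRS enzyme. Also added: ATP, methionine and E. coli bulk tRNA substrates. Compound: 11.9 µM single point. Schedule: 15 min enzyme-compound preincubation, 2 h reaction, 10 min detection, 25 °C. Signal: luciferase luminescence of residual ATP, Kinase-Glo. Evaluation: percent inhibition versus plate control medians. Controls: DMSO wells, low control.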
MC4R barr agon: MC4R agonists recruiting beta-arrestin, primary screen, cell-based, luminescence, agonist arm of biased-ligand search; Melanocortin receptor 4 (Homo sapiens), P32245; U2OS MC4R beta-arrestin complementation; percent of melanotan II response, DMSO zero; activation, % at 8.9 µM; 360,000 tested, 0.98% active; AID 540308, 2011;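 active = activation above a per-plate cutoff, the mean activation of sample wells on that plate plus 3 SD, cut at about 8% in these data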
A1 inh: caspase 3/7 activation in MEF A1-2A-BIM cells, primary screen, A1 inhibitor project, cell-based, luminescence, HTS | Caspase-Glo 3/7 luminescence, 3 h; percent of clofoctol response, vehicle zero | caspase activation, % (no concentration beside the values) | 330,000 tested, 0.066% active | AID 2462, 2010;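 active = over half of replicate activation scores above 10%, or exactly half above 10 with the replicate mean above 10; inconclusive = replicate mean below 10 yet half the replicates above 10; inactive = over half of replicates below 10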
NALP3 yeast inh: NALP3 inflammasome inhibitors in reconstituted yeast, primary screen, luminescence, uHTS; AID 2825, 2010; 330,000 tested, 0.39% active; inhibition, % at 10 µM; Yeast reconstituted NLRP3/ASC/caspase-1, beta-gal luminescence, 24 h;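 active = inhibition of 50% or more; inactive = inhibition below 50%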
cAMP nonselect: nonselective cAMP signaling inhibitors, parental cells, counter-screen for MC4R biased antagonist project, cell-based, TR-FRET, U2OS, forskolin, triplicate. shares compounds with MC4R antag cAMP. LANCE TR-FRET. inhibition, % at 6.5 µM. 1,600 tested, 26% active;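 active = mean inhibition over triplicates above the low-control well mean plus 3 SD, set per campaign, cut at about 13% in these data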;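 also: signal is single emission at 671 nm which falls as cellular cAMP rises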
MC4R antag conf: MC4R cAMP antagonists, retest, confirmation, cell-based, TR-FRET | shares compounds with MC4R antag cAMP | inhibition, % at 6.5 µM | MC4R-expressing cells, MTII-stimulated cAMP | 1,600 tested, 27% active; in the data active = inhibition above about 29%
Numbers stand for hits; n = inactive; u = inconclusive; x = no result shown. Hits are enriched below; roughly 2.5% of the tested compounds scored in any of these assays.

SMILES	NALP1 yeast inh	MC4R antag cAMP	TbMetRS inhib	MC4R barr agon	A1 inh	NALP3 yeast inh	cAMP nonselect	MC4R antag conf
COc1cc(/C=C2\C(=N)N3N=C(C)SC3=NC2=O)cc(Cl)c1OCCOc1ccc(NC(C)=O)cc1	n	30.1	n	n	n	n	n	n
Cc1onc(-c2ccccc2Cl)c1C(=O)NNC(=O)c1nn(C)cc1Cl	n	36.3	n	n	n	n	n	n
CC(=O)N1N=C(c2ccccc2)OC12CCCC2	n	n	n	n	n	n	x	x
O=C(O)COc1ccc2nsnc2c1Cl	n	70	n	n	n	n	46	81
c1ccc(-c2noc(CN3CCCC(OCc4ccccn4)C3)n2)cc1 (stereo not drawn)	n	31	n	n	n	n	n	n
O=S(=O)(/C(=C/c1ccc(C(F)(F)F)cc1)c1nc2ccccc2[nH]1)c1ccccc1	n	35	n	n	n	x	13	48
COc1ccc(OC)c(Cc2nnc(CCC(=O)N3CCCCC3c3nccs3)o2)c1 (stereo not drawn)	n	30	n	n	n	n	n	n
O=C(CNC(=O)c1ccc(Cl)cc1Cl)OCn1nnc2ccccc2c1=O	x	31.8	n	n	n	n	17.1	n
COc1cc(CN2CCCC(N3CCN(c4ccc(F)cc4)CC3)C2)ccc1F (stereo not drawn)	n	30	n	n	n	n	n	n
CC(NC(=O)C(=O)NCCc1c[nH]c2ccccc12)c1ccccc1 (stereo not drawn)	n	n	n	n	n	n	x	x
O=C(CN1CCC(Cc2ccccc2)CC1)NC(=O)NC1CCCCC1	n	n	n	n	n	n	x	x
CCOC(=O)COc1ccccc1/C=C\[N+](=O)[O-]	102	29	n	n	n	x	37	44
CNC(=S)NNC(=O)c1sccc1OCc1ccc(Cl)cc1Cl	n	n	n	n	n	n	x	x
Cc1ccccc1OCc1nnc(SC(C)C(=O)O)n1-c1ccccc1 (stereo not drawn)	x	42	n	n	x	x	n	n
C/C(CC(=O)Nc1cccc(Cl)c1Cl)=N\NC(=O)c1ccccc1C	n	29	n	n	n	n	n	n
COCCCNC(=S)NNC(=O)c1ccc(C(C)(C)C)cc1	n	n	n	n	n	n	x	x
O=C(COC(=O)c1c2c(nc3ccccc13)/C(=C\c1cccs1)CCC2)Nc1ccccc1	n	n	n	n	n	n	x	x
CCOC(=O)c1sc(NC(=O)c2ccc(S(=O)(=O)N3CCCCCC3)cc2)nc1-c1ccccc1	n	32	n	n	n	n	n	n
NS(=O)(=O)c1ccc(NS(=O)(=O)c2ccc3c(c2)OCCO3)cc1	n	30	n	n	n	n	n	n
CCCNC(C)(C)COC(=O)c1ccccc1	x	n	n	n	n	n	x	x
O=C(NCCc1ccccc1)C(c1cccs1)N(C(=O)CCl)c1ccc(Cl)cc1 (stereo not drawn)	n	30	n	34	n	n	n	31
Cc1cccc(CN2CCSCC2)c1	n	n	n	n	n	n	x	x
O=C(Nc1ccc(-c2nc3cc(Cl)ccc3c(=O)o2)cc1)c1ccco1	n	n	n	n	n	n	x	x
